From ChEMBL document CHEMBL1144579, “Synthesis and antiparasitic evaluation of bis-2,5-[4-guanidinophenyl]thiophenes” (Eur J Med Chem, 2007)
Active and inactive are the calls of the source. The rule behind the calls is not given here.

Key:
[1] = test system: Trypanosoma brucei rhodesiense; assay: Antiparasitic activity against Trypanosoma brucei rhodesiense STIB900; format: functional, organism-based
Outline: (§1)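 In vitro IC50s against T. b. rhodesiense STIB900 and P. falciparum K1 are means of at least two independent experiments. The IC50 values averaged for each compound were within a factor of two of each other.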

Plasmodium falciparum = assay: Antiparasitic activity against Plasmodium falciparum K1; format: functional, organism-based; outline: as §1
Leishmania donovani = assay: Antiparasitic activity against Leishmania donovani; format: functional, organism-based
Trypanosoma cruzi = assay: Antiparasitic activity against Trypanosoma cruzi Tulahuen LacZ C4; format: functional, organism-based
L6 = assay: Cytotoxicity against rat L6 cells by alamar blue assay; format: cell-based
[2] = test system: Trypanosoma brucei rhodesiense; assay: Antitrypanosomal activity in Trypanosoma brucei rhodesiense STIB900 infected mouse at 20 mg/kg, ip administered for 4 days; format: functional, organism-based; design: dose 20 mg/kg
Mus musculus [3] = assay: Survival of Trypanosoma brucei rhodesiense STIB900 infected mouse at 20 mg/kg, ip administered for 4 days; format: functional; settings: route intraperitoneal
Mus musculus [4] = assay: Survival of Trypanosoma brucei rhodesiense STIB900 infected mouse at 5 mg/kg, ip administered for 4 days; format: functional; settings: route intraperitoneal

Compound	IC50 [1]	IC50 (Plasmodium falciparum)	IC50 (Leishmania donovani)	IC50 (Trypanosoma cruzi)	IC50 (L6)	Activity [2]	Survival (Mus musculus [3])	Survival (Mus musculus [4])
N=C(N)Nc1ccc(-c2ccc(-c3ccc(NC(=N)N)cc3)s2)cc1	28 nM	3.6 nM	6700 nM	154000 nM	100000 nM	inactive	43 days	–
N=C(Nc1ccc(-c2ccc(-c3ccc(NC(=N)NC4CCCCC4)cc3)s2)cc1)NC1CCCCC1	354 nM	160 nM	2500 nM	1700 nM	4300 nM	–	–	–
CC(C)NC(=N)Nc1ccc(-c2ccc(-c3ccc(NC(=N)NC(C)C)cc3)s2)cc1	116 nM	107 nM	11000 nM	28200 nM	69400 nM	–	–	>34 days
CCN(CC)CCCC(C)Nc1ccnc2cc(Cl)ccc12 (centres undefined) [CHLOROQUINE]	–	–	–	–	188000 nM	–	–	–
N=C(Nc1ccccc1)Nc1ccc(-c2ccc(-c3ccc(NC(=N)Nc4ccccc4)cc3)s2)cc1	1900 nM	154 nM	35000 nM	9900 nM	2500 nM	–	–	–
N=C(N)c1ccc(-c2ccc(-c3ccc(C(=N)N)cc3)o2)cc1 [FURAMIDINE]	–	–	2800 nM	23300 nM	–	inactive	>52.5 days	–
N=C(Nc1ccc(-c2ccc(-c3ccc(NC(=N)NC4CCCC4)cc3)s2)cc1)NC1CCCC1	306 nM	134 nM	1500 nM	8400 nM	15900 nM	–	>39.5 days	–
Cc1ccc(NC(=N)Nc2ccc(-c3ccc(-c4ccc(NC(=N)Nc5ccc(C)cc5)cc4)s3)cc2)cc1	573 nM	42.7 nM	16000 nM	3700 nM	1100 nM	–	–	–
N=C(N)c1ccc(OCCCCCOc2ccc(C(=N)N)cc2)cc1 [PENTAMIDINE]	–	–	1900 nM	5350 nM	–	inactive	40.8 days	–
CNC(=N)Nc1ccc(-c2ccc(-c3ccc(NC(=N)NC)cc3)s2)cc1	6.2 nM	23 nM	6200 nM	30500 nM	54300 nM	–	>40.25 days	–
